Laboratory results as given in ChEMBL document CHEMBL4184133, “Chemical Constituents and Anti-inflammatory Principles from the Fruits of Forsythia suspensa” (J Nat Prod, 2017).
≈ marks a conversion by molar mass, not a printed value.

Experiments:
Neutrophil [1] = assay: Anti-inflammatory activity in human neutrophils assessed as inhibition of fMLP/CB-induced elastase release pre-incubated for 5 mins before fMLP/CB stimulation using MeO-Suc-Ala-Ala-Pro-Val-pnitroanilide as substrate; assay type: functional, cell-based
Method in brief: (§1)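 Neutrophils were isolated by dextran sedimentation, Ficoll Hypaque centrifugation and hypotonic lysis of erythrocytes, then held in Ca2+-free HBSS pH 7.4 at 4 °C. Cells at 6 × 10^5/mL with 100 μM substrate were equilibrated 2 min at 37 °C and given compound or 0.1% DMSO vehicle for 5 min. They were activated with 100 nM fMLP plus 0.5 μg/mL cytochalasin B, and A405 was monitored continuously. Release is expressed as percent of the drug-free activated control. Mean ± SD.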

Neutrophil [2] = assay: Anti-inflammatory activity in human neutrophils assessed as inhibition of fMLP/CB-induced superoxide anion generation by measuring superoxide dismutase SOD-inhibitable ferricytochrome c reduction at 10 ug/ml incubated for 5 mins before fMLP/CB stimulation for 3 mins by spectrophotometry; assay type: functional
Method in brief: (§2)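 Same neutrophil preparation. Cells at 6 × 10^5/mL with 0.5 mg/mL ferricytochrome c and 1 mM Ca2+ were equilibrated 2 min at 37 °C and given compound or 0.1% DMSO for 5 min. Cytochalasin B (1 μg/mL) was added, then 100 nM fMLP. A550 was monitored continuously with stirring. Superoxide was calculated from the difference with versus without SOD (100 U/mL) using ε = 21.1/mM/10 mm. IC50 values are mean ± SD, n = 3.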

Neutrophil [3] = assay: Anti-inflammatory activity in human neutrophils assessed as inhibition of fMLP/CB-induced superoxide anion generation by measuring superoxide dismutase SOD-inhibitable ferricytochrome c reduction incubated for 5 mins before fMLP/CB stimulation for 3 mins by spectrophotometry; assay type: functional, cell-based; method in brief: as §2
Neutrophil [4] = assay: Anti-inflammatory activity in human neutrophils assessed as inhibition of fMLP/CB-induced elastase release at 10 ug/ml pre-incubated for 5 mins before fMLP/CB stimulation using MeO-Suc-Ala-Ala-Pro-Val-pnitroanilide as substrate; assay type: functional; method in brief: as §1

`C/C(=C\C(=O)O)CC[C@H]1C(CO)=CC[C@H]2[C@@](C)(CO)CCC[C@]12C` gave an IC50 (Neutrophil [1]) greater than 10 µg/mL, an inhibition at 10 µg/mL (Neutrophil [2]) greater than 50% and an IC50 (Neutrophil [3]) of 8.3 µg/mL (≈ 24.7 µM).

For `COc1cc([C@H]2OC[C@H]3[C@@H]2CO[C@H]3c2ccc(O)c(OC)c2)ccc1O` [PINORESINOL], the IC50 (Neutrophil [1]) was greater than 10 µg/mL, the inhibition at 10 µg/mL (Neutrophil [2]) was greater than 50% and the IC50 (Neutrophil [3]) was 3.4 µg/mL (≈ 9.49 µM). For the same compound, the inhibition (Neutrophil [3]) was “Dose-dependent effect”.

Compound `CC(=O)O[C@H]1CC[C@]2(C)[C@H]3CCC4[C@@H]([C@@](C)(O)CCC=C(C)C)CC[C@@]4(C)[C@]3(C)CC[C@H]2C1(C)C` (stereo partly drawn) has an IC50 (Neutrophil [1]) greater than 10 µg/mL and an IC50 (Neutrophil [3]) greater than 10 µg/mL.

`C=C1CC[C@H]2[C@@](C)(COC=O)CCC[C@]2(C)[C@H]1CC/C(C)=C\C(=O)O` showed an IC50 (Neutrophil [1]) greater than 10 µg/mL and an IC50 (Neutrophil [3]) greater than 10 µg/mL.

`C=C1CC[C@H]2C(C)(C)C(=O)CC[C@]2(C)[C@H]1CC/C(C)=C/C(=O)O` showed an IC50 (Neutrophil [1]) greater than 10 µg/mL and an IC50 (Neutrophil [3]) greater than 10 µg/mL.

Work on `COC1CC[C@@](C)([C@H]2CC[C@]3(C)[C@@H]2CC[C@@H]2[C@@]4(C)CCC(OC(C)=O)C(C)(C)[C@@H]4CC[C@]23C)O1` (stereo partly drawn) yielded an IC50 (Neutrophil [1]) greater than 10 µg/mL and an IC50 (Neutrophil [3]) greater than 10 µg/mL.

Compound `CC(=O)O[C@H]1CC[C@]2(C)[C@H]3CCC4[C@@H]([C@]5(C)CC[C@@H](O)C(C)(C)O5)CC[C@@]4(C)[C@]3(C)CC[C@H]2C1(C)C` (stereo partly drawn) has an IC50 (Neutrophil [1]) greater than 10 µg/mL and an IC50 (Neutrophil [3]) greater than 10 µg/mL.

In the case of `COC(C)(C)/C=C/C[C@](C)(O)[C@H]1CC[C@]2(C)C1CC[C@@H]1[C@@]3(C)CC[C@H](OC(C)=O)C(C)(C)[C@@H]3CC[C@]12C` (stereo partly drawn), the IC50 (Neutrophil [1]) is reported as greater than 10 µg/mL and the IC50 (Neutrophil [3]) is reported as greater than 10 µg/mL.

For `C[C@@H]1O[C@@H](OC[C@H]2O[C@@H](OCCc3ccc(O)c(O)c3)[C@H](O)[C@@H](O)[C@@H]2OC(=O)/C=C/c2ccc(O)c(O)c2)[C@H](O)[C@H](O)[C@H]1O` [FORSYTHIASIDE], the IC50 (Neutrophil [1]) was greater than 10 µg/mL, the inhibition at 10 µg/mL (Neutrophil [2]) was greater than 50% and the IC50 (Neutrophil [3]) was 1.4 µg/mL (≈ 2.24 µM). For the same compound, the inhibition (Neutrophil [3]) was “Dose-dependent effect”.

With `CC1=C(CC/C(C)=C/C(=O)O)[C@@]2(C)CCC[C@@](C)(CO)[C@@H]2CC1=O` the IC50 (Neutrophil [1]) was greater than 10 µg/mL and the IC50 (Neutrophil [3]) was greater than 10 µg/mL.

With `CC(=O)O[C@H]1CC[C@]2(C)[C@H]3CC=C4[C@@H]5CC(C)(C)CC[C@]5(C(=O)O)CC[C@@]4(C)[C@]3(C)CC[C@H]2C1(C)C` [ACETYL OLEANOLIC ACID] the IC50 (Neutrophil [1]) was greater than 10 µg/mL and the IC50 (Neutrophil [3]) was greater than 10 µg/mL.

With `CNC(=O)c1cc(Oc2ccc(NC(=O)Nc3ccc(Cl)c(C(F)(F)F)c3)cc2)ccn1` [SORAFENIB] the IC50 (Neutrophil [1]) was 0.9 µg/mL (≈ 1.94 µM) and the IC50 (Neutrophil [3]) was 1.5 µg/mL (≈ 3.23 µM).

In the case of `CC(=O)OC1CC[C@]2(C)[C@H]3CC[C@@H]4[C@@H]([C@]5(C)CCC(=O)O5)CC[C@@]4(C)[C@]3(C)CC[C@H]2C1(C)C` (stereo partly drawn), the IC50 (Neutrophil [1]) is reported as greater than 10 µg/mL and the IC50 (Neutrophil [3]) is reported as greater than 10 µg/mL.

With `C=C1CC[C@H]2[C@@](C)(CO)CCC[C@]2(C)[C@H]1CC/C(C)=C\C(=O)O` the IC50 (Neutrophil [1]) was greater than 10 µg/mL, the inhibition at 10 µg/mL (Neutrophil [2]) was greater than 50% and the IC50 (Neutrophil [3]) was 2.5 µg/mL (≈ 7.8 µM).

`COc1ccc([C@H]2OC[C@@H]3C(=O)OC[C@@H]32)cc1OC` gave an IC50 (Neutrophil [1]) greater than 10 µg/mL, an inhibition at 10 µg/mL (Neutrophil [2]) greater than 50% and an IC50 (Neutrophil [3]) of 5.6 µg/mL (≈ 21.2 µM). The inhibition (Neutrophil [3]) was “Dose-dependent effect”.

Compound `C=C1CC[C@@H]2[C@](C)(CCC[C@@]2(C)C(=O)O)[C@H]1CC/C(C)=C\C(=O)O` has an IC50 (Neutrophil [1]) greater than 10 µg/mL and an IC50 (Neutrophil [3]) greater than 10 µg/mL.

`O=C(Cc1ccc(O)cc1)OC[C@H]1CC[C@@H]2C(C(=O)O)=CO[C@@H](O[C@@H]3O[C@H](CO)[C@@H](O)[C@H](O)[C@H]3O)[C@H]12` gave an IC50 (Neutrophil [1]) greater than 10 µg/mL and an IC50 (Neutrophil [3]) greater than 10 µg/mL.

Compound `C=C1CCC2[C@@](C)(CO)CCC[C@]2(C)[C@H]1CC/C(C)=C/C(=O)O` (stereo partly drawn) has an IC50 (Neutrophil [1]) greater than 10 µg/mL, an inhibition at 10 µg/mL (Neutrophil [2]) greater than 50% and an IC50 (Neutrophil [3]) of 7.4 µg/mL (≈ 23.1 µM). For the same compound, the inhibition (Neutrophil [3]) was “Dose-dependent effect”.

Work on `C=C1CC[C@H]2[C@](C)(CO)CCC[C@]2(C)[C@H]1CC/C(C)=C/C(=O)O` yielded an IC50 (Neutrophil [1]) greater than 10 µg/mL and an IC50 (Neutrophil [3]) greater than 10 µg/mL.

`COc1cc([C@H]2OC[C@H]3[C@@H]2CO[C@H]3c2ccc(OC)c(OC)c2)ccc1O` [PHILLYGENIN] gave an IC50 (Neutrophil [1]) greater than 10 µg/mL, an inhibition at 10 µg/mL (Neutrophil [2]) greater than 50% and an IC50 (Neutrophil [3]) of 6.4 µg/mL (≈ 17.2 µM). The inhibition (Neutrophil [3]) was “Dose-dependent effect”.

With `O=C1C=CC2(O)CC(=O)OC2C1` (stereo not drawn) the IC50 (Neutrophil [1]) was greater than 10 µg/mL and the IC50 (Neutrophil [3]) was greater than 10 µg/mL.

With `COc1cc(C[C@H]2COC(=O)[C@@H]2Cc2ccc(O)c(OC)c2)ccc1O` [MATAIRESINOL] the IC50 (Neutrophil [1]) was 7.3 µg/mL (≈ 20.4 µM), the inhibition (Neutrophil [1]) was “Dose-dependent effect” and the inhibition at 10 µg/mL (Neutrophil [2]) was greater than 50%. The IC50 (Neutrophil [3]) was 4.3 µg/mL (≈ 12 µM), the inhibition (Neutrophil [3]) was “Dose-dependent effect” and the inhibition at 10 µg/mL (Neutrophil [4]) was greater than 50%.

`COc1cc([C@H]2OC[C@H]3[C@@H]2CO[C@@H]3c2ccc(O)c(OC)c2)ccc1O` gave an IC50 (Neutrophil [1]) greater than 10 µg/mL, an inhibition at 10 µg/mL (Neutrophil [2]) greater than 50% and an IC50 (Neutrophil [3]) of 1.3 µg/mL (≈ 3.63 µM). For the same compound, the inhibition (Neutrophil [3]) was “Dose-dependent effect”.

Work on `C/C(=C\C(=O)O)CC[C@@]1(C)[C@H](C)CC[C@]2(C)C(C(=O)O)=CCC[C@H]12` yielded an IC50 (Neutrophil [1]) greater than 10 µg/mL and an IC50 (Neutrophil [3]) greater than 10 µg/mL.

With `C=C(C)[C@@H]1CC[C@]2(C(=O)O)CC[C@]3(C)C(CCC4[C@@]5(C)C[C@@H](O)[C@H](O)C(C)(C)C5CC[C@]43C)C12` (stereo partly drawn) the IC50 (Neutrophil [1]) was 1.9 µg/mL (≈ 4.02 µM), the inhibition (Neutrophil [1]) was “Dose-dependent effect” and the inhibition at 10 µg/mL (Neutrophil [2]) was greater than 50%. For the same compound, the IC50 (Neutrophil [3]) was 0.8 µg/mL (≈ 1.69 µM), the inhibition (Neutrophil [3]) was “Dose-dependent effect” and the inhibition at 10 µg/mL (Neutrophil [4]) was greater than 50%.

In the case of `C[C@H]1[C@H](C)CC[C@]2(C(=O)O)CC[C@]3(C)C(=CC[C@@H]4[C@@]5(C)CC[C@H](O)C(C)(C)[C@@H]5CC[C@]43C)[C@H]12` [URSOLIC ACID], the IC50 (Neutrophil [1]) is reported as 0.8 µg/mL (≈ 1.75 µM), the inhibition (Neutrophil [1]) is reported as “Dose-dependent effect” and the inhibition at 10 µg/mL (Neutrophil [2]) is reported as greater than 50%. For the same compound, the IC50 (Neutrophil [3]) was 0.6 µg/mL (≈ 1.31 µM), the inhibition (Neutrophil [3]) was “Dose-dependent effect” and the inhibition at 10 µg/mL (Neutrophil [4]) was greater than 50%.
